Laboratory results as given in ChEMBL document CHEMBL4689842, “EUbOPEN Chemogenomics Library wave 1” (2021).
Where “and” joins values, the source holds several entries; their conditions need not be identical. Identical values can stand only once.

Test system: U2OS
Experiment: Multiplex assay against U2OS
Type: toxicity, cell-based
Conditions: human
How it was run: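 On a CQ1 microscope at 37°C and 5% CO2, live cells were imaged after compound addition. They had been stained at seeding with Hoechst33342, BioTracker Green Microtubule Cytoskeleton Dye, MitoTracker Red and Annexin V Alexa Fluor 680. CellPathfinder machine-learning gating assigned cells to Hoechst high-intensity objects or normal cells, normal cells to healthy, pyknosed or fragmented nuclei, and pyknosed cells to mitotic or apoptotic. Tubulin, mitochondrial-mass and membrane-permeability phenotypes are per cents of healthy-nucleus cells.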

[1] = 12 h, 1 µM, compound concentration 1 uM, replicate 1
[2] = 12 h, 1 µM, compound concentration 1 uM, replicate 2
[3] = 12 h, 10 µM, compound concentration 10 uM, replicate 1
[4] = 12 h, 10 µM, compound concentration 10 uM, replicate 2
[5] = 24 h, 1 µM, compound concentration 1 uM, replicate 1
[6] = 24 h, 1 µM, compound concentration 1 uM, replicate 2
[7] = 24 h, 10 µM, compound concentration 10 uM, replicate 1
[8] = 24 h, 10 µM, compound concentration 10 uM, replicate 2
[9] = 48 h, 1 µM, compound concentration 1 uM, replicate 1
[10] = 48 h, 1 µM, compound concentration 1 uM, replicate 2
[11] = 48 h, 10 µM, compound concentration 10 uM, replicate 1
[12] = 48 h, 10 µM, compound concentration 10 uM, replicate 2

O=C(NCCCC1CCCCC1)c1ccc(CNC(=O)c2cnn(-c3ccccc3)c2C(F)(F)F)cc1 [SR-321]
Population Apoptotic (%) [1]: 37% [middle of 4 runs]
Population Healthy Nuclei (%) [1]: 74% and 91%
Population Hoechst High Intensity Objects (%) [1]: 6% and 9% and 5%
Population Membrane Permeable-Phenotype (%) [1]: 9% and 7%
Population Mitotic Cells (%) [1]: 66% [middle of 4 runs]
Population Normal (%) [1]: 93% and 90% and 94%
Population Pyknosed Nuclei (%) [1]: 14% and 13% and 7%
Population Tubulin-Different-Phenotype (%) [1]: 15% and 16% and 35%
Total Cell Count [1]: 181 [middle of 4 runs]
Population Healthy Nuclei (%) [2]: 89% and 53% and 83% and 88%
Population Hoechst High Intensity Objects (%) [2]: 8% and 21% and 7%
Population Membrane Permeable-Phenotype (%) [2]: 14% and 0% and 12%
Population Normal (%) [2]: 91% and 78% and 92%
Population Pyknosed Nuclei (%) [2]: 5% and 6%
Population Tubulin-Different-Phenotype (%) [2]: 20% and 26%
Total Cell Count [2]: 89 [middle of 4 runs]
Population Apoptotic (%) [3]: 40% and 31% and 41%
Population Fragmented Nuclei (%) [3]: 9% [middle of 4 runs]
Population Healthy Nuclei (%) [3]: 71% and 80% and 75% and 86%
Population Hoechst High Intensity Objects (%) [3]: 2% and 4% and 6%
Population Mitochondria Different-Phenotype (%) [3]: 24% and 25% and 20%
Population Mitotic Cells (%) [3]: 60% and 68% and 58%
Population Normal (%) [3]: 97% and 95% and 93%
Population Pyknosed Nuclei (%) [3]: 14% [middle of 4 runs]
Population Tubulin-Different-Phenotype (%) [3]: 15% [middle of 4 runs]
Total Cell Count [3]: 197 [middle of 4 runs]
Population Healthy Nuclei (%) [4]: 66% and 69%
Population Membrane Permeable-Phenotype (%) [4]: 5% and 0% and 11%
Population Mitotic Cells (%) [4]: 80% and 50% and 81% and 88%
Population Normal (%) [4]: 73% and 94% and 91% and 92%
Total Cell Count [4]: 117 [middle of 4 runs]
Population Apoptotic (%) [5]: 40% and 45% and 15%
Population Fragmented Nuclei (%) [5]: 8% [middle of 4 runs]
Population Healthy Nuclei (%) [5]: 85% and 81% and 79% and 91%
Population Membrane Permeable-Phenotype (%) [5]: 8% and 5% and 10%
Population Mitotic Cells (%) [5]: 60% and 54% and 84%
Population Normal (%) [5]: 94% and 96% and 98%
Population Pyknosed Nuclei (%) [5]: 7% and 9% and 8%
Population Tubulin-Different-Phenotype (%) [5]: 19% [middle of 4 runs]
Total Cell Count [5]: 233 [middle of 4 runs]
Population Healthy Nuclei (%) [6]: 66% and 82% and 74% and 94%
Population Membrane Permeable-Phenotype (%) [6]: 4% and 3% and 0% and 7%
Population Mitochondria Different-Phenotype (%) [6]: 19% [middle of 4 runs]
Population Mitotic Cells (%) [6]: 100% and 40%
Population Normal (%) [6]: 85% and 95% and 89% and 97%
Population Tubulin-Different-Phenotype (%) [6]: 30% and 22%
Total Cell Count [6]: 88 [middle of 4 runs]
Population Apoptotic (%) [7]: 44% and 36% and 21%
Population Healthy Nuclei (%) [7]: 71% and 75% and 74% and 89%
Population Hoechst High Intensity Objects (%) [7]: 2% and 4%
Population Membrane Permeable-Phenotype (%) [7]: 5% [middle of 4 runs]
Population Mitochondria Different-Phenotype (%) [7]: 19% and 17%
Population Mitotic Cells (%) [7]: 55% and 63% and 78%
Population Normal (%) [7]: 97% and 95%
Population Pyknosed Nuclei (%) [7]: 15% and 16% and 6%
Population Tubulin-Different-Phenotype (%) [7]: 12% [middle of 4 runs]
Total Cell Count [7]: 232 [middle of 4 runs]
Population Healthy Nuclei (%) [8]: 67% and 65% and 86%
Population Mitotic Cells (%) [8]: 50% and 66% and 88%
Population Normal (%) [8]: 93% and 81% and 92% and 96%
Population Pyknosed Nuclei (%) [8]: 11% and 14%
Total Cell Count [8]: 124 [middle of 4 runs]
Population Apoptotic (%) [9]: 33% and 45% and 47%
Population Fragmented Nuclei (%) [9]: 5% and 9%
Population Healthy Nuclei (%) [9]: 88% and 86%
Population Hoechst High Intensity Objects (%) [9]: 1%
Population Membrane Permeable-Phenotype (%) [9]: 2%
Population Mitochondria Different-Phenotype (%) [9]: 11% and 8%
Population Mitotic Cells (%) [9]: 66% and 54% and 52%
Population Normal (%) [9]: 98%
Population Pyknosed Nuclei (%) [9]: 7%
Population Tubulin-Different-Phenotype (%) [9]: 23% and 19%
Total Cell Count [9]: 217 and 382 and 367
Population Fragmented Nuclei (%) [10]: 4% and 7% and 6%
Population Healthy Nuclei (%) [10]: 85% and 87%
Population Hoechst High Intensity Objects (%) [10]: 6% and 3% and 8%
Population Membrane Permeable-Phenotype (%) [10]: 6% and 5% and 4%
Population Mitochondria Different-Phenotype (%) [10]: 18% and 10% and 15%
Population Normal (%) [10]: 93% and 96% and 92%
Population Pyknosed Nuclei (%) [10]: 10% and 4% and 6%
Population Tubulin-Different-Phenotype (%) [10]: 42% and 18% and 27%
Total Cell Count [10]: 118 and 104 and 109
Population Apoptotic (%) [11]: 50% and 43% and 45%
Population Fragmented Nuclei (%) [11]: 9% and 10% and 8%
Population Healthy Nuclei (%) [11]: 72% and 74% and 78%
Population Hoechst High Intensity Objects (%) [11]: 3% and 2%
Population Membrane Permeable-Phenotype (%) [11]: 3% and 2%
Population Mitochondria Different-Phenotype (%) [11]: 16% and 11% and 7%
Population Mitotic Cells (%) [11]: 49% and 56% and 54%
Population Normal (%) [11]: 96% and 97%
Population Pyknosed Nuclei (%) [11]: 18% and 14% and 13%
Population Tubulin-Different-Phenotype (%) [11]: 10% and 4% and 12%
Total Cell Count [11]: 425 and 284 and 300
Population Apoptotic (%) [12]: 61% and 60% and 57%
Population Fragmented Nuclei (%) [12]: 18% and 16% and 20%
Population Healthy Nuclei (%) [12]: 61% and 77% and 62%
Population Membrane Permeable-Phenotype (%) [12]: 12% and 6% and 5%
Population Mitochondria Different-Phenotype (%) [12]: 24% and 22% and 17%
Population Mitotic Cells (%) [12]: 38% and 40% and 42%
Population Normal (%) [12]: 82% and 94% and 91%
Population Tubulin-Different-Phenotype (%) [12]: 16% and 15% and 17%
Total Cell Count [12]: 125 and 91 and 127
